Measurements: ChEMBL document CHEMBL2417481, “Regioselective synthesis of 6-substituted-2-amino-5-bromo-4(3H)-pyrimidinones and evaluation of their antiviral activity” (Eur J Med Chem, 2013)

How the values were obtained:
[1] = Cytotoxicity against human HEL cells assessed as morphological changes; assay type: cell-based
[2] = system: Influenza A virus; experiment: Antiviral activity against Influenza A virus H1N1 infected in MDCK cells assessed as reduction in virus-induced cytopathogenicity; assay type: functional, organism-based
How it was run: (§1)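 Confluent cell monolayers (Vero, HeLa, HEL or MDCK, as named in each line) were infected with 100 CCID50 of virus while exposed to a range of compound concentrations. Cytopathicity was scored once it was complete in untreated infected controls.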

[3] = Cytotoxicity against human HeLa cells assessed as morphological changes; assay type: cell-based
[4] = system: Influenza A virus; experiment: Antiviral activity against Influenza A virus […] infected in MDCK cells assessed as reduction in virus-induced cytopathogenicity; assay type: functional, organism-based; how it was run: as §1
[5] = system: Vesicular stomatitis virus; experiment: Antiviral activity against Vesicular stomatitis virus infected in human HEL cells assessed as reduction in virus-induced cytopathogenicity; assay type: functional, organism-based; how it was run: as §1
[6] = system: Cytomegalovirus; experiment: Antiviral activity against Cytomegalovirus Davis infected in human HEL cells assessed as reduction in virus plaque formation; assay type: functional, organism-based; conditions: Human betaherpesvirus 5, Davis
How it was run: (§2)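 Confluent HEL fibroblasts were inoculated with 100 PFU of CMV at graded compound concentrations. Plaques were counted once formation was complete in untreated infected controls.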

[7] = Cytotoxicity against african green monkey Vero cells assessed as morphological changes; assay type: cell-based; conditions: chlorocebus sabaeus
[8] = system: Sindbis virus; experiment: Antiviral activity against Sindbis virus infected in african green monkey Vero cells assessed as reduction in virus-induced cytopathogenicity; assay type: functional, organism-based; how it was run: as §1
[9] = system: Coxsackievirus B4; experiment: Antiviral activity against Coxsackievirus B4 infected in human HeLa cells assessed as reduction in virus-induced cytopathogenicity; assay type: functional, organism-based; conditions: Enterovirus B; how it was run: as §1
[10] = system: Coxsackievirus B4; experiment: Antiviral activity against Coxsackievirus B4 infected in african green monkey Vero cells assessed as reduction in virus-induced cytopathogenicity; assay type: functional, organism-based; conditions: Enterovirus B; how it was run: as §1
[11] = system: Human alphaherpesvirus 1; experiment: Antiviral activity against thymidine kinase negative […] Herpes simplex virus-1 KOS infected in human HEL cells assessed as reduction in virus-induced cytopathogenicity; assay type: functional, organism-based; conditions: Human alphaherpesvirus 1, KOS; how it was run: as §1
[12] = system: Mammalian orthoreovirus 1; experiment: Antiviral activity against Reovirus-1 infected in african green monkey Vero cells assessed as reduction in virus-induced cytopathogenicity; assay type: functional, organism-based; conditions: Mammalian orthoreovirus 1, Vero
How it was run: (§3)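 Confluent Vero monolayers in 96-well plates were inoculated with 100 CCID50 of virus together with varying compound concentrations. Cytopathicity was scored once it was complete in untreated virus-infected control cultures.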

[13] = system: Feline coronavirus; experiment: Antiviral activity against Feline coronavirus infected in cat CRFK cells assessed as inhibition of virus-induced cytopathic effect by MTS assay; assay type: functional, organism-based; conditions: Alphacoronavirus 1, CRFK
[14] = system: Human alphaherpesvirus 3; experiment: Antiviral activity against thymidine kinase positive Varicella-zoster virus OKA infected in human HEL cells assessed as reduction in virus plaque formation; assay type: functional, cell-based, Human herpesvirus 3 strain Oka vaccine; conditions: Human alphaherpesvirus 3, OKA
How it was run: (§4)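 Confluent HEL fibroblast cultures received 20 PFU of VZV together with varying compound concentrations. Plaque formation was read when it reached completion in untreated virus controls.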

[15] = system: Human alphaherpesvirus 2; experiment: Antiviral activity against Herpes simplex virus-2 G infected in human HEL cells assessed as reduction in virus-induced cytopathogenicity; assay type: functional, organism-based; conditions: Human alphaherpesvirus 2, strain G; how it was run: as §1
[16] = Cytotoxicity against MDCK cells assessed as morphological changes; assay type: cell-based, Canis lupus familiaris; conditions: dog
[17] = system: Punta Toro virus; experiment: Antiviral activity against Punta Toro virus infected in african green monkey Vero cells assessed as reduction in virus-induced cytopathogenicity; assay type: functional, organism-based; how it was run: as §1
[18] = system: Influenza B virus; experiment: Antiviral activity against Influenza B virus infected in MDCK cells assessed as reduction in virus-induced cytopathogenicity; assay type: functional, organism-based; how it was run: as §1
[19] = system: Cytomegalovirus; experiment: Antiviral activity against Cytomegalovirus AD-169 infected in human HEL cells assessed as reduction in virus plaque formation; assay type: functional, organism-based; conditions: Human betaherpesvirus 5, AD-169, HEL; how it was run: as §2
[20] = system: Felid alphaherpesvirus 1; experiment: Antiviral activity against Feline Herpes virus infected in cat CRFK cells assessed as inhibition of virus-induced cytopathic effect by MTS assay; assay type: functional, organism-based; conditions: Felid alphaherpesvirus 1, CRFK
[21] = system: Human alphaherpesvirus 3; experiment: Antiviral activity against thymidine kinase negative Varicella-zoster virus 07-1 infected in human HEL cells assessed as reduction in the virus plaque formation; assay type: functional, organism-based; conditions: Human alphaherpesvirus 3, 07-1, HEL; how it was run: as §4
[22] = Cytotoxicity against cat CRFK cells assessed as cell viability by MTS assay; assay type: cell-based, Felis catus
[23] = system: Respiratory syncytial virus; experiment: Antiviral activity against Respiratory syncytial virus Long infected in human HeLa cells assessed as reduction in virus-induced cytopathogenicity; assay type: functional, organism-based; how it was run: as §1
[24] = system: Vesicular stomatitis virus; experiment: Antiviral activity against Vesicular stomatitis virus infected in human HeLa cells assessed as reduction in virus-induced cytopathogenicity; assay type: functional, organism-based; how it was run: as §1
[25] = system: Human alphaherpesvirus 1; experiment: Antiviral activity against Herpes simplex virus-1 KOS infected in human HEL cells assessed as reduction in virus-induced cytopathogenicity; assay type: functional, organism-based; conditions: Human alphaherpesvirus 1, KOS; how it was run: as §1
[26] = system: Human respirovirus 3; experiment: Antiviral activity against Parainfluenza virus 3 infected in african green monkey Vero cells assessed as reduction in virus-induced cytopathogenicity; assay type: functional, organism-based; conditions: Human respirovirus 3, Vero; how it was run: as §3

Row | SMILES | MCC [1] [µM] | EC50 [2] [µM] | MCC [3] [µM] | EC50 [4] [µM] | EC50 [5] [µM] | EC50 [6] [µM] | MCC [7] [µM] | EC50 [8] [µM] | EC50 [9] [µM] | EC50 [10] [µM] | EC50 [11] [µM] | EC50 [12] [µM] | EC50 [13] [µM] | EC50 [14] [µM] | EC50 [15] [µM] | MCC [16] [µM] | EC50 [17] [µM] | EC50 [18] [µM] | EC50 [19] [µM] | EC50 [20] [µM] | other results
1 | COc1ccc(/C=C/c2nc(N)[nH]c(=O)c2Br)cc1OC | > 100 | > 20 | > 100 | > 20 | > 100 | > 100 | > 100 | > 100 | > 100 | > 100 | > 100 | > 100 | > 100 | > 100 | > 100 | 100 | > 100 | > 20 | > 100 | > 100 | EC50 [21]: > 100 µM; MCC [22]: > 100 µM; EC50 [23]: > 100 µM; EC50 [24]: 45 µM; EC50 [25]: > 100 µM; EC50 [26]: > 100 µM
2 | Cc1cc(C)c(/C=C/c2nc(N)[nH]c(=O)c2Br)c(C)c1 | > 20 | > 20 | 100 | > 20 | > 20 | 8.9 | 100 | > 20 | > 20 | > 20 | > 20 | > 20 | > 20 | 2.5 | > 20 | > 20 | > 20 | > 20 | 11 | 1.5 | EC50 [21]: 5.3 µM; MCC [22]: 58 µM; EC50 [23]: > 20 µM; EC50 [24]: > 20 µM; EC50 [25]: > 20 µM; EC50 [26]: > 20 µM
3 | Nc1nc(CC(O)c2ccc(Cl)cc2)c(Br)c(=O)[nH]1 (stereo unspecified) | > 100 | > 100 | > 100 | > 100 | > 100 | 100 | > 100 | > 100 | > 100 | > 100 | > 100 | > 100 | > 100 | 100 | > 100 | > 100 | > 100 | > 100 | 100 | > 100 | EC50 [21]: 100 µM; MCC [22]: > 100 µM; EC50 [23]: > 100 µM; EC50 [24]: 45 µM; EC50 [25]: > 100 µM; EC50 [26]: > 100 µM
4 | CCCCc1nc(N)[nH]c(=O)c1Br | ≥ 100 | > 100 | 100 | > 100 | > 100 | > 20 | > 100 | > 100 | > 20 | > 100 | > 100 | > 100 | > 100 | > 20 | > 100 | > 100 | > 100 | > 100 | > 20 | > 100 | EC50 [21]: > 20 µM; MCC [22]: > 100 µM; EC50 [23]: > 20 µM; EC50 [24]: 10 µM; EC50 [25]: > 100 µM; EC50 [26]: > 100 µM
5 | CCCc1nc(N)[nH]c(=O)c1Br | > 100 | > 100 | > 100 | > 100 | > 100 | > 100 | > 100 | > 100 | > 100 | > 100 | > 100 | > 100 | > 100 | > 100 | > 100 | > 100 | > 100 | > 100 | > 100 | > 100 | EC50 [21]: > 100 µM; MCC [22]: > 100 µM; EC50 [23]: > 100 µM; EC50 [24]: > 100 µM; EC50 [25]: > 100 µM; EC50 [26]: > 100 µM
6 | CCCCCc1nc(N)[nH]c(=O)c1Br | > 20 | > 100 | 20 | > 100 | > 100 | > 4 | > 100 | > 100 | > 4 | > 100 | > 100 | > 100 | > 100 | > 4 | > 100 | > 100 | > 100 | > 100 | > 4 | > 100 | EC50 [21]: > 4 µM; MCC [22]: > 100 µM; EC50 [23]: > 4 µM; EC50 [24]: 2 µM; EC50 [25]: > 100 µM; EC50 [26]: > 100 µM
